Bioassay records deposited in PubChem BioAssay by The Scripps Research Institute Molecular Screening Center.
DAGLB inhibitor: blocks human DAGLB lipase activity; AID 504411; HEK293T DAGLB membrane lysate, EnzChek fluorogenic substrate; inhibition, % at 5.17 µM; 340,000 tested, 0.059% active; in the data active = inhibition above about 34%;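 note: 0% = enzyme with vehicle and 100% = wells lacking enzyme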
TCR-CD3 inh: human TCR-CD3 binding inhibition. TAMRA-labeled TCR probe fluorescence, biochemical. AID 651800. inhibition, % at 9.4 µM. 360,000 tested, 0.37% active;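 note: recombinant mutant TCR 2C K166C tagged with TAMRA read by polarization; 0% = receptor in buffer alone and 100% = receptor with positive control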
SIAE inh: inhibitors of human sialic acid acetylesterase SIAE | inhibition, % at 9.66 µM | SIAE FP-Rh probe binding, fluorescence polarization | 370,000 tested, 0.69% active | AID 1053197 | Q9HAT2;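 active = inhibition above a cutoff: mean of compounds within the control limits plus 3 SD of those, cut at about 17% in these data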;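 note: 0% = plate median of compound wells and 100% = probe without SIAE protein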
HTRA1 inh: HTRA1 (human) protease inhibition | Q92743 | 340,000 tested, 0.5% active | inhibition, % at 5.96 µM | recombinant HTRA1, FP-rhodamine activity-based probe, fluorescence polarization; in the data active = inhibition above about 36%;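 note: 0% = enzyme with DMSO and 100% = wells lacking enzyme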
mABHD4 FP: inhibitors of mouse ABHD4. Q8VD66. purified mABHD4, FP-Rh probe fluorescence polarization. inhibition, % at 8.92 µM. 370,000 tested, 0.54% active;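 active = inhibition exceeding the mean over every tested compound plus 3 SD, cut at about 30% in these data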;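 note: 0% = plate median of compound wells and 100% = S159A mutant with DMSO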
Target sequence (Q8VD66 whole entry, looked up): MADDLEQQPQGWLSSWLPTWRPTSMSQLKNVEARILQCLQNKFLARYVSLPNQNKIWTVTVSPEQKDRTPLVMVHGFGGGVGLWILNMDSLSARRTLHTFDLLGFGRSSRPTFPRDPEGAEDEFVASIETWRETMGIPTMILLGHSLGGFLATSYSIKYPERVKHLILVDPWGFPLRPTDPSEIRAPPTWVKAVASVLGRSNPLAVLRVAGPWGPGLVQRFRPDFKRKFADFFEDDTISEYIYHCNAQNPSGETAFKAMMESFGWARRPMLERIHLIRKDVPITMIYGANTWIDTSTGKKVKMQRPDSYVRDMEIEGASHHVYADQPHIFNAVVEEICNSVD
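system = mouse ABHD4 enzyme, wild type | medium = HEPES pH 7.0, NaCl, Pluronic buffer | also added = FP-Rh probe | incubation = Enzyme–compound pre-incubation 45 min, then probe 60 min, both 25 °C | technique = fluorescence polarization, excitation 525 nm, emission 598 nm, BODIPY TMR filters | controls = S159A mutant high control, sample median low control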
HTRA1 conf: HTRA1 (human) inhibition, confirmation; shares compounds with HTRA1 inh; recombinant HTRA1, FP-rhodamine activity-based probe, fluorescence polarization; inhibition, % at 5.96 µM; 1,600 tested, 66% active;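 active = mean inhibition over three repeats above a set limit taken from the earlier primary screen, cut at about 37% in these data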;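 note: 0% = HTRA1 with DMSO and 100% = wells lacking HTRA1; inhibitors block probe binding so polarization drops and inhibition rises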
BSA probe FL: interferes with TAMRA-BSA probe, flagging TCR-CD3 hits; shares compounds with TCR-CD3 inh; TAMRA-labeled BSA probe fluorescence counterscreen; inhibition, % at 9.4 µM; 1,200 tested, 10% active; in the data active = inhibition above about 23%;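 note: 0% = buffer low control and 100% = reference high control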
TCR-CD3 inh conf: TCR-CD3 interaction inhibition, confirmation; TAMRA-labeled TCR probe fluorescence binding assay; AID 652036; inhibition, % at 9.4 µM; shares compounds with TCR-CD3 inh; 1,200 tested, 48% active
ABHD4 confirm: ABHD4 (mouse) inhibition, FP confirmation | shares compounds with mABHD4 FP | purified mABHD4, FP-Rh probe fluorescence polarization | inhibition, % at 8.92 µM | 1,800 tested, 55% active | AID 720658;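 active = mean inhibition across replicates above the hit cutoff set in the primary screen, cut at about 30% in these data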;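 note: 0% = wild-type ABHD4 with DMSO and 100% = catalytically dead S159A mutant with DMSO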
SIAE confirm: confirmation of human SIAE inhibitors | shares compounds with SIAE inh | SIAE FP-Rh activity-based probe, fluorescence polarization | inhibition, % at 9.66 µM | 2,300 tested, 13% active;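 active = mean inhibition of the replicates above the hit cutoff set in the primary screen, cut at about 17% in these data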;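 note: 0% = SIAE with DMSO and probe and 100% = probe without SIAE; inhibitors lower polarization as more probe stays unbound to SIAE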
Active calls of the source: *; . = no result shown. In the library only some 1.5% were active in any assay of this set; here they are far more common. Cut-off read from the data, not from the text of the source, unless noted: active = inhibition above about 19%; inactive = the rest.

SMILES	DAGLB inhibitor	TCR-CD3 inh	SIAE inh	HTRA1 inh	mABHD4 FP	HTRA1 conf	ABHD4 confirm	SIAE confirm	others
COC(=O)Cn1c(=NC(=O)c2nc3ccccc3s2)sc2cc(S(N)(=O)=O)ccc21	0	5	-10	-8	-15	.	.	.
CCOc1c(Cl)cc(CNc2ccc(N3CCCC3)cc2)cc1OC	11	7	21*	50*	24	16	.	11
CCCCS(=O)(=O)N1CCCc2nc(-c3ccc(Br)cc3)ccc21	.	1	4	.	-2	.	.	.
Cc1ccc(C(=O)N2CCN(c3ccc(NC(=O)c4cc(C)cc(C)c4)cc3)CC2)cc1	0	4	4	-3	1	.	.	.
Cc1ccn2c(=O)nc(SCC(=O)N3CCC(Cc4ccccc4)CC3)nc2c1	2	8	-4	-6	6	.	.	.
C(=N\Nc1nc2ccccc2[nH]1)/c1c[nH]c2ccccc12	4	4	21*	38*	14	21	.	33*
CCOc1cc(N2CCOCC2)c(OCC)cc1NC(C)C(=O)N1CCN(CC)CC1 (configuration not stated)	-1	31*	27*	41*	41*	17	.	4	BSA probe FL=1;TCR-CD3 inh conf=2
C/C(=N\Nc1nc2ccccc2s1)c1ccc2c(c1)OCO2	1	-10	2	16	22	.	.	.
FC(F)(F)C1=Nc2cccc3cccc(c23)N1	12	31*	56*	39*	4	85*	.	4	BSA probe FL=-7;TCR-CD3 inh conf=9
O=c1c2ccccc2nc(N/N=C/c2c(O)ccc3ccccc23)n1O	20	9	18*	62*	34*	68*	34*	11
CC(C)N1C(=O)CC(Nc2cccc3cccc(N)c23)C1=O (configuration not stated)	5	9	32*	36*	36*	11	.	6
Cc1ccc(Cn2c(=O)c3c(nc4n3CCN4Cc3ccco3)n(C)c2=O)cc1	-2	2	4	-5	-2	.	.	.
CCOc1cccc(CNc2ccc(O)cc2)c1OCc1ccccc1Cl	-1	24*	30*	52*	55*	15	31*	10	BSA probe FL=-8;TCR-CD3 inh conf=-1
COc1ccc(O)c(/C=N/NC(=S)Nc2cccc(S(=O)(=O)N(C)C)c2)c1	13	14	33*	38*	3	19	.	-6
Oc1cccc(C=Nc2cccc3ccccc23)c1O	15	2	20*	71*	53*	53*	.	14
Cn1c(=O)c(Nc2ccc(O)cc2)c2c3c(cccc31)C(=O)c1ccccc1-2	44*	16	26*	78*	74*	86*	65*	14
Cc1cc2c(nc1C)CCCN2S(=O)(=O)c1cccs1	.	1	-1	.	1	.	.	.
Cc1nc2ccccc2n2c(O)c(CC(=O)O)cc12	-30	16	18*	55*	30*	40*	74*	31*
N#Cc1ccc(S(=O)(=O)NC(=O)[C@H]2O[C@@H](n3ccc(=O)[nH]c3=O)[C@H](O)[C@@H]2O)cc1	.	6	-11	.	-3	.	.	.
O=C1C=C(N2CCOCC2)c2cccc3cccc1c23	-3	79*	47*	43*	83*	8	2	-2	BSA probe FL=7;TCR-CD3 inh conf=3
O=C(NCc1ccccc1)[C@@H]1CCCN1C(=O)[C@H]1CCCN1C(=O)c1ccc(Cl)c(Cl)c1	.	3	9	.	1	.	.	.
COc1ccc2c(c1)cc(C(=O)N/N=C/c1c(O)c(C(=O)O)cc3ccccc13)n2C	7	37*	39*	55*	19	39*	.	6	BSA probe FL=-17;TCR-CD3 inh conf=45*
Nc1ccc(Nc2nc3ccccc3[nH]2)cc1	4	-17	57*	58*	31*	66*	59*	58*
O=[N+]([O-])c1ccc(N/N=C/c2ccc[nH]2)cc1	20	-17	18*	45*	-13	57*	.	-4
COc1cc2c(cc1OC)C(C(=O)O)C(c1ccc3c(c1)OCO3)N(C)C2=O (configuration not stated)	.	7	2	.	1	.	.	.
SMILES	DAGLB inhibitor	TCR-CD3 inh	SIAE inh	HTRA1 inh	mABHD4 FP	HTRA1 conf	ABHD4 confirm	SIAE confirm	others
Cc1ccccc1-c1ccc2c(c1)[C@@H]1C[C@H]3[C@@H](CN1CC2)[C@H](C)OC(c1ccccc1)N3C (some centres not stated)	.	4	-4	.	1	.	.	.
COC(=O)[C@]12C[C@H](CC(=O)NCc3ccc(OC)c(OC)c3)C(=O)N(CCc3ccc(OC)c(OC)c3)C1=C[C@H](COCc1ccccc1)O[C@@H]2C	.	.	5	.	2	.	.	.
Oc1ccc(Cl)cc1CNc1cccc2cccnc12	4	-1	20*	49*	36*	11	1	7
COC(=O)[C@H](Cc1ccccc1)NP(=O)(OC)[C@@H](C)NC(=O)OCc1ccccc1 (some centres not stated)	.	.	1	.	2	.	.	.
NNC(=O)c1oc2nc(-c3cccs3)cc(-c3ccco3)c2c1N	-9	13	55*	57*	20	48*	.	75*
CC(C)OC(=O)N(C)C[C@H]1OCc2cn(nn2)CCCC(=O)N([C@@H](C)CO)C[C@@H]1C	.	-1	3	.	-2	.	.	.
CN=c1scc(C)n1/N=C/c1cc(Br)c(O)c(Br)c1	6	-3	9	14	29	.	.	.
COCCN(CCOC)C(=O)[C@@H](Cc1ccccc1)NC(=O)[C@H]1O[C@@H](n2ccc(N)nc2=O)[C@H](O)[C@@H]1O	.	-3	5	.	-5	.	.	.
Cc1cc2cc(CNC(=O)Nc3cccc(Cl)c3)ccc2n1C	15	55*	26*	39*	46*	6	-10	-6	BSA probe FL=5;TCR-CD3 inh conf=1
C=CCCC1CN(Cc2ccc(OC)cc2)S(=O)(=O)c2c(Oc3ccc(C(C)C)cc3)cccc2O1 (configuration not stated)	.	-12	-4	.	-1	.	.	.
CN1C(=O)NC(c2ccccc2[N+](=O)[O-])C2=C1CCCC2=O (configuration not stated)	-10	85*	54*	77*	89*	44*	56*	80*	BSA probe FL=62*;TCR-CD3 inh conf=44*
COc1cc(-c2nc(-c3ccccc3)c(-c3cccs3)[nH]2)cc(OC)c1O	5	-4	20*	43*	35*	35	44*	6
CCCc1c(-c2ccc(F)cc2F)ncn1Cc1ccccc1OC	.	-5	7	.	-6	.	.	.
C=CCNC(=S)N/N=C/c1ccc(-c2cc(Cl)ccc2Cl)o1	0	3	2	0	5	.	.	.
